Measurements reported in ChEMBL document CHEMBL4004810, “Pharmacokinetics of the Individual Major Components of Polymyxin B and Colistin in Rats” (J Nat Prod, 2017).
Positions of bridges follow the written chain, without caps; N, C: chain ends. Non-standard residues stand in square brackets, D forms with d. Residues, ends and D or L forms follow the SMILES beside them. *: point of attachment. Heptanoyl(6-Me) = CC(C)CCCCC(=O)*; X1 = CC[C@@H](C)CCCCC(=O)*; X2 = CC[C@H](C)CCCCC(=O)*; Octanoyl = CCCCCCCC(=O)*; Dab = NCC[C@H](N)C(=O)O

Tests used:
[1] = Clearance in Sprague-Dawley rat at 4 mg/kg, iv administered as single bolus cassette dose by UPLC-MS/MS analysis; assay type: ADME, organism-based; conditions: in vivo
[2] = Protein binding in rat plasma up to 10 ug/ml after 2 hrs by LC-MS/MS based ultrafiltration method; conditions: read-out: PPB (converted)
[3] = Plasma concentration in Sprague-Dawley rat at 0.8 mg/kg, iv administered as single bolus dose after 360 mins by LC-MS/MS analysis; assay type: ADME, organism-based
Method in brief: (§1)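 Jugular vein (dosing) and carotid artery (sampling) cannulated rats, recovered one day; 4 groups, n = 4, each given a 0.8 mg/kg iv bolus of one component. Blood sampled predose and at 10–360 min; urine collected in chilled metabolic cages over 0–6 h and 6–24 h. Plasma and urine quantified by LC-MS/MS (calibration 0.1–8.0 mg/L); parameters by noncompartmental analysis.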

[4] = Total clearance in Sprague-Dawley rat at 0.8 mg/kg, iv administered as single bolus dose by LC-MS/MS analysis; assay type: ADME, organism-based; conditions: in vivo; method in brief: as §1
[5] = Volume of distribution in Sprague-Dawley rat at 0.8 mg/kg, iv administered as single bolus dose by LC-MS/MS analysis; assay type: ADME, organism-based; conditions: in vivo; method in brief: as §1
[6] = Elimination half life in Sprague-Dawley rat at 0.8 mg/kg, iv administered as single bolus dose by LC-MS/MS analysis; assay type: ADME, organism-based; conditions: in vivo, read-out: beta t1/2; method in brief: as §1
[7] = AUC (0 to infinity) in Sprague-Dawley rat at 0.8 mg/kg, iv administered as single bolus dose by LC-MS/MS analysis; assay type: ADME, organism-based; parameters: dose 0.8 mg/kg, route intravenous, time infinity; conditions: in vivo; method in brief: as §1
[8] = Drug recovery in Sprague-Dawley rat urine at 0.8 mg/kg, iv administered as single bolus dose by LC-MS/MS analysis; assay type: ADME, organism-based; conditions: read-out: Drug recovery; method in brief: as §1
[9] = Protein binding in Sprague-Dawley rat plasma at 5 mg/L after 30 mins by ultracentrifugation based LC-MS/MS method; assay type: ADME, cell-free; conditions: read-out: PPB (converted)
Method in brief: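 Drug-free rat plasma spiked with 5 mg/L component in triplicate, incubated 30 min at 37 °C, then ultracentrifuged 215000g for 4 h at 37 °C. Two replicates sampled protein-free supernatant, one sampled total resuspension; both measured by LC-MS/MS. % bound = (total − supernatant)/total × 100.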

[10] = Total clearance in Sprague-Dawley rat at 1 mg/kg, iv administered as bolus dose by HPLC analysis; assay type: ADME, organism-based; conditions: in vivo

Compound	clearance [1] [mL/min/kg]	fraction unbound at 2 h [2]	concentration at 6 h [3] [ng/mL]	clearance [4] [mL/min/kg]	Vd [5] [L/kg]	half-life [6] [min]	AUC(0-inf) [7] [ng·h/mL]	dose excreted [8] [%]	fraction unbound at 0.5 h, 5 mg/L [9]	clearance [10] [mL/min/kg]
CCCCCCCC(=O)N[C@@H](CCN)C(=O)N[C@H](C(=O)N[C@@H](CCN)C(=O)N[C@H]1CCNC(=O)[C@H]([C@@H](C)O)NC(=O)[C@H](CCN)NC(=O)[C@H](CCN)NC(=O)[C@H](CC(C)C)NC(=O)[C@@H](Cc2ccccc2)NC(=O)[C@H](CCN)NC1=O)[C@@H](C)O (Octanoyl-[Dab]T[Dab][Dab][Dab][dF]L[Dab][Dab]T; lactam 4-C)	1.69	0.08	–	–	–	–	–	–	–	–
CC[C@@H](C)CCCCC(=O)N[C@@H](CCN)C(=O)N[C@H](C(=O)N[C@@H](CCN)C(=O)N[C@H]1CCNC(=O)[C@H]([C@@H](C)O)NC(=O)[C@H](CCN)NC(=O)[C@H](CCN)NC(=O)[C@H](CC(C)C)NC(=O)[C@@H](Cc2ccccc2)NC(=O)[C@H](CCN)NC1=O)[C@@H](C)O (X1-[Dab]T[Dab][Dab][Dab][dF]L[Dab][Dab]T; lactam 4-C)	1.65	0.08	200	2.39	0.21	79.5	6080	0.13	0.177	–
CC[C@H](C)CCCCC(=O)N[C@@H](CCN)C(=O)N[C@H](C(=O)N[C@@H](CCN)C(=O)N[C@H]1CCNC(=O)[C@H]([C@@H](C)O)NC(=O)[C@H](CCN)NC(=O)[C@H](CCN)NC(=O)[C@H](CC(C)C)NC(=O)[C@@H](CC(C)C)NC(=O)[C@H](CCN)NC1=O)[C@@H](C)O (X2-[Dab]T[Dab][Dab][Dab][dL]L[Dab][Dab]T; lactam 4-C)	–	–	–	2.75	0.27	82	5020	0.14	0.434	5.1
CC(C)CCCCC(=O)N[C@@H](CCN)C(=O)N[C@H](C(=O)N[C@@H](CCN)C(=O)N[C@H]1CCNC(=O)[C@H]([C@@H](C)O)NC(=O)[C@H](CCN)NC(=O)[C@H](CCN)NC(=O)[C@H](CC(C)C)NC(=O)[C@@H](CC(C)C)NC(=O)[C@H](CCN)NC1=O)[C@@H](C)O [COLISTIN B] ({Heptanoyl(6-Me)}-[Dab]T[Dab][Dab][Dab][dL]L[Dab][Dab]T; lactam 4-C)	–	–	–	3.05	0.37	91.3	4600	0.24	0.583	5.3
CC(C)CCCCC(=O)N[C@@H](CCN)C(=O)N[C@H](C(=O)N[C@@H](CCN)C(=O)N[C@H]1CCNC(=O)[C@H]([C@@H](C)O)NC(=O)[C@H](CCN)NC(=O)[C@H](CCN)NC(=O)[C@H](CC(C)C)NC(=O)[C@@H](Cc2ccccc2)NC(=O)[C@H](CCN)NC1=O)[C@@H](C)O [POLYMYXIN B2] ({Heptanoyl(6-Me)}-[Dab]T[Dab][Dab][Dab][dF]L[Dab][Dab]T; lactam 4-C)	1.69	0.08	200	1.96	0.23	94.9	6930	0.09	0.316	–
